{"data": "Measured values from different studies", "target": "Serine/threonine-protein kinase WNK1 (WNK1, Homo sapiens, UniProt Q9H4A3)", "note": "Protocols differ between the studies behind these lines."}
{"SMILES": "Cc1ccc(C(=O)NCc2ccsc2)cc1C#Cc1cn(C(C)C)c2ncnc(N)c12", "read-out": "enzyme activity", "action": "inhibitor", "tested at": "1 µM", "endpoint": "activity vs control", "result": "92%"}
{"SMILES": "CC(C)(C)c1nc(-c2cccc(NS(=O)(=O)c3c(F)cccc3F)c2F)c(-c2ccnc(N)n2)s1", "read-out": "enzyme activity", "action": "inhibitor", "technique": "radiometric", "tested at": "1 µM", "endpoint": "remaining activity", "result": "98%"}
{"SMILES": "COc1cc(Cl)c(C(=O)N[C@@H](CN[C@H]2CC[C@@H](N)CC2)Cc2ccc(C#N)cc2)cc1-c1ccc(CN[C@H](C)c2ccc(C)cc2)o1", "read-out": "enzyme activity", "action": "inhibitor", "tested at": "1 µM", "endpoint": "remaining activity", "result": "109%"}
{"SMILES": "O=C(Nc1cnn(-c2csc(C(=O)NC3COC3)c2)c1)Nc1ccccc1Cl", "read-out": "enzyme activity", "action": "inhibitor", "tested at": "5 µM", "endpoint": "remaining activity", "result": "99.7%"}
{"SMILES": "CN(c1nccc(-c2cnn3ncccc23)n1)C1CC1", "read-out": "binding", "tested at": "1 µM", "endpoint": "remaining binding", "result": "100%"}
{"SMILES": "O=C(CSc1nc2nccnc2c(=O)n1CCc1ccccc1)Nc1nccs1", "read-out": "enzyme activity", "action": "inhibitor", "tested at": "10 µM", "endpoint": "inhibition", "result": "1%"}
{"SMILES": "COc1cc(/C=C/C(=O)CC(=O)/C=C/c2ccc(O)c(OC)c2)ccc1O", "read-out": "enzyme activity", "action": "inhibitor", "tested at": "1 µM", "endpoint": "activity vs control", "result": "98%"}
{"SMILES": "CO[C@@H](C)c1c(Nc2ccc([C@H](N(C)C(=O)C3CCS(=O)(=O)CC3)C(F)(F)F)cc2)cnc2cc(Cl)nn12", "read-out": "cell-free assay", "technique": "competition with immobilised ligand", "tested at": "1 µM", "endpoint": "remaining binding", "result": "100%"}
{"SMILES": "Cn1cncc1C1=CN(c2ncnc3[nH]cnc23)CCS1", "read-out": "enzyme activity", "action": "inhibitor", "technique": "radiometric", "tested at": "2 µM", "endpoint": "inhibition", "result": "10.7%"}
{"SMILES": "C[C@@H]1CN(c2cc(-c3nn(C)c4ccc(OC5(C)CC5)cc34)ncn2)C[C@H](C)O1", "read-out": "cell-free assay", "technique": "competition with immobilised ligand", "tested at": "1 µM", "endpoint": "remaining binding", "result": "82%"}
{"SMILES": "COc1cc(Nc2cnc(C#N)c(O[C@H](C)CN(C)C)n2)ncc1-c1cnn(C)c1", "read-out": "enzyme activity", "action": "inhibitor", "technique": "radiometric", "tested at": "1 µM", "endpoint": "remaining activity", "result": "95%"}
{"SMILES": "COc1ccc2cc(OCC3(C(=O)O)CN(C(=O)c4ccc(F)cc4)C3)ccc2c1", "read-out": "cell-free assay", "technique": "competition with immobilised ligand", "tested at": "1 µM", "endpoint": "remaining binding", "result": "84%"}
{"SMILES": "FC(F)(F)Oc1cccc(-c2cnc3ccc(-c4ccncc4)nn23)c1", "read-out": "enzyme activity", "action": "inhibitor", "technique": "radiometric", "tested at": "5 µM", "endpoint": "activity vs control", "result": "99%"}
{"SMILES": "N#Cc1ccc(Nc2ccc3[nH]c(=O)[nH]c3c2)c(Cl)c1", "read-out": "cell-free assay", "technique": "competition with immobilised ligand", "tested at": "1 µM", "endpoint": "remaining binding", "result": "100%"}
{"SMILES": "Cc1sc(C(=O)NC2COC2)cc1-n1cc(NC(=O)Nc2c(F)cccc2Cl)cn1", "read-out": "enzyme activity", "action": "inhibitor", "tested at": "10 µM", "endpoint": "remaining activity", "result": "88.9%"}
